High-throughput results: PubChem, The Scripps Research Institute Molecular Screening Center
Shown are actives, neighbours in structure and some others; about 2.4% of the full set was active somewhere.
NPY-Y1 antag: blocks the human neuropeptide Y Y1 receptor | HEK293-CNG Y1 cells, membrane potential fluorescence; NPY at EC95, then isoproterenol | 1% of 200,000 active | inhibition, % at 3.6 µM | P25929;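 active = inhibition above the campaign mean inhibition of all tested compounds plus 3 SD, cut at about 20% in these data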;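 also: 0% = DMSO wells given NPY plus isoproterenol and 100% = isoproterenol alone without NPY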
Target sequence (P25929 whole entry, looked up): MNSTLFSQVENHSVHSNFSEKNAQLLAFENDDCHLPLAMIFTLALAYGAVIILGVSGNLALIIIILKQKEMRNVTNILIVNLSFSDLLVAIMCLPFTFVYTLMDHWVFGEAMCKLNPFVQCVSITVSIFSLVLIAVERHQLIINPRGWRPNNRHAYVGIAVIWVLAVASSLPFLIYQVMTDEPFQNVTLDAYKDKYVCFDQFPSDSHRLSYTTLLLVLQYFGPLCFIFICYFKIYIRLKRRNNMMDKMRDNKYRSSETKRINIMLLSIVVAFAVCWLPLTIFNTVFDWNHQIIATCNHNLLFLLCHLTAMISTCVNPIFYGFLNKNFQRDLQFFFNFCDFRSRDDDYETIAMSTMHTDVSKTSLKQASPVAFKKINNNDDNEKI
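Material: Y1- and CNG-channel-expressing HEK293 cells / Probe or stimulus: NPY 25 nM then isoproterenol 1 µM plus Ro 20-1724 25 µM / Doses: 3.6 µM single dose, DMSO 0.4% / Schedule: compound incubation 1 h at room temperature, readout 45 min post-stimulation / Signal: membrane potential fluorescence / Benchmarks: isoproterenol-only wells as full block versus NPY-plus-isoproterenol wells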
NPY2 pot ag: potentiates or activates human NPY-Y2 receptor; cells expressing NPY-Y2, potentiator/agonist read-out; activation, % at 3.6 µM; 0.45% of 220,000 active; in the data active = activation above about 27%;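 also: cells stimulated with NPY near EC25 plus isoproterenol at EC100; 0% = vehicle plus submaximal agonist and 100% = vehicle plus saturating agonist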
NPY1 pot ag: human NPY-Y1 potentiation or agonism, primary screen; P25929; NPY-Y1 expressing cells, potentiator/agonist activation; activation, % at 3.6 µM; 0.37% of 220,000 active; in the data active = activation above about 33%, passing the limit was not always enough;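 also: cells stimulated with NPY at EC10 then isoproterenol at EC100; 0% = low agonist plus stimulus and 100% = saturating agonist plus stimulus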
NPY-Y2 antag: blocks the human neuropeptide Y Y2 receptor | NPY-Y2 expressing cells, antagonist mode | inhibition, % at 2.7 µM | 0.99% of 140,000 active; in the data active = inhibition above about 17%;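 also: 0% = vehicle with agonist challenge and 100% = reference antagonist with challenge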
S1P4 antagonist: antagonists of human S1P4 receptor; inhibition, % at 4.98 µM; AID 1510; 0.26% of 220,000 active; S1P4-expressing cells, antagonist mode, reporter read-out; O95977; in the data active = inhibition above about 29%;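 also: 0% = wells stimulated with agonist and 100% = vehicle wells without agonist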
S1P4 agonist: activates the human S1P4 receptor; O95977; S1P4-expressing cell line, agonist reporter assay; activation, % at 4.98 µM; 0.35% of 220,000 active; in the data active = activation above about 11%;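 also: 0% = DMSO vehicle and 100% = reference agonist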
Active calls of the source: *.

`COc1ccc(-n2nnnc2S(=O)(=O)CC(=O)N2CCCCC2)cc1` gave NPY-Y1 antag 0, NPY2 pot ag -13, NPY1 pot ag -2, NPY-Y2 antag 2, S1P4 antagonist 54* and S1P4 agonist -3.
`Cc1c(C(=O)Nc2c(C)n(C)n(-c3ccccc3)c2=O)oc2ccccc12` gave NPY-Y1 antag -4, NPY2 pot ag 8, NPY1 pot ag 4, NPY-Y2 antag 0, S1P4 antagonist 9 and S1P4 agonist -2.
Cc1ccc(OCCn2c(NC(=O)c3ccco3)nc3ccccc32)cc1 was read as NPY-Y1 antag 9, NPY2 pot ag 6, NPY1 pot ag -3, NPY-Y2 antag 20*, S1P4 antagonist -1 and S1P4 agonist 2.
`Cc1ccc(C)c(OCC(O)CN2CCN(CCN3C(=O)c4cccc5cccc(c45)C3=O)CC2)c1` (configuration not stated) gave NPY-Y1 antag 10, NPY2 pot ag 11, NPY1 pot ag 26, NPY-Y2 antag 4, S1P4 antagonist -2 and S1P4 agonist -1.
Screening CCC(=O)N1CCN(c2ccc(Cl)cc2NC(=O)c2ccc(Br)o2)CC1 returned NPY-Y1 antag 9, NPY2 pot ag -1, NPY1 pot ag -31, NPY-Y2 antag 17*, S1P4 antagonist -4 and S1P4 agonist -2.
Cc1ccc2cc(CCNC(=O)C(C)(C)C)c(=O)[nH]c2c1 was read as NPY-Y1 antag 1, NPY2 pot ag -2, NPY1 pot ag -3, NPY-Y2 antag 2, S1P4 antagonist -11 and S1P4 agonist -1.
COc1cc(CC(=O)OCC(=O)NC2CC2)cc(OC)c1OC was read as NPY-Y1 antag -2, NPY2 pot ag -15, NPY1 pot ag -1, S1P4 antagonist -22 and S1P4 agonist -1.
For COc1ccc(C(=O)NCC(=O)OCC(=O)NC2CCCC2)cc1 the results were NPY-Y1 antag 0, NPY2 pot ag -8, NPY1 pot ag -3, S1P4 antagonist -9 and S1P4 agonist 1.
For CC1CCC(C(C)C)C(OC(=O)Cn2c(-c3ccc(F)cc3)[n+](C)c3ccccc32)C1 (configuration not stated) the results were NPY-Y1 antag 61*, NPY2 pot ag -11, NPY1 pot ag -47, NPY-Y2 antag 46*, S1P4 antagonist -4 and S1P4 agonist 3.
Screening CC(C)Oc1cc2oc(=O)c3c(c2cc1Cl)CCC3 returned NPY-Y1 antag -1, NPY2 pot ag 5, NPY1 pot ag -28, NPY-Y2 antag 8, S1P4 antagonist -21 and S1P4 agonist 0.
`COc1cccc(C2NC(=O)c3ccccc3O2)c1OC` (configuration not stated) gave NPY-Y1 antag 12, NPY2 pot ag 5, NPY1 pot ag 19, NPY-Y2 antag 2, S1P4 antagonist -1 and S1P4 agonist -1.
For Cc1ccc(OCC(O)Cn2c(=N)n(Cc3ccccc3)c3ccccc32)cc1 (configuration not stated) the results were NPY-Y1 antag 23*, NPY2 pot ag -23, NPY1 pot ag -43, NPY-Y2 antag 32*, S1P4 antagonist 16 and S1P4 agonist 0.
`CCSCC1COC(c2cccn2Cc2ccc(C)cc2)=N1` (configuration not stated) gave NPY-Y1 antag 7, NPY2 pot ag 6, NPY1 pot ag 4, NPY-Y2 antag 7, S1P4 antagonist -3 and S1P4 agonist -1.
`COc1ccc(-c2nn3c(C4CCCCC4)nnc3s2)cc1OC` gave NPY-Y1 antag 19, NPY2 pot ag -11, NPY1 pot ag -14, NPY-Y2 antag 2, S1P4 antagonist 2 and S1P4 agonist 0.
For CCOC(=O)C1=C(CSCc2ccccc2)NC(=O)NC1c1cc(C)ccc1C (configuration not stated) the results were NPY-Y1 antag 1, NPY2 pot ag -8, NPY1 pot ag -4, NPY-Y2 antag 10, S1P4 antagonist -11 and S1P4 agonist -1.
For Cc1cc(C)c(C#N)c(SCc2ccccc2F)n1 the results were NPY-Y1 antag 7, NPY2 pot ag -17, NPY1 pot ag -3, S1P4 antagonist -5 and S1P4 agonist 0.
O=C(OCCN1C(=O)c2cccc3c(N4CCOCC4)ccc(c23)C1=O)c1ccccc1Cl was read as NPY-Y1 antag 57*, NPY2 pot ag 10, NPY1 pot ag -39, NPY-Y2 antag 24*, S1P4 antagonist -16 and S1P4 agonist 1.
CC(NCCC(Cc1ccccc1)c1ccco1)c1ccccc1 (configuration not stated) was read as NPY2 pot ag -16, NPY1 pot ag 27, S1P4 antagonist 7 and S1P4 agonist 1.
`COCCNC(=S)N(CCc1c(C)[nH]c2ccc(Cl)cc12)Cc1cccs1` gave NPY-Y1 antag -6, NPY2 pot ag 19, NPY1 pot ag 7, S1P4 antagonist 3 and S1P4 agonist 1.
For CC(NC(=O)c1nn(C)c(=O)c2ccccc12)c1ccccc1 (configuration not stated) the results were NPY-Y1 antag -2, NPY2 pot ag -19, NPY1 pot ag -14, NPY-Y2 antag 1, S1P4 antagonist 8 and S1P4 agonist 1.
For CCOC(=O)c1nn(-c2ccccc2)c(C#N)c1N the results were NPY-Y1 antag -7, NPY2 pot ag -6, NPY1 pot ag -14, S1P4 antagonist -17 and S1P4 agonist -1.
`c1ccc(CCCCNCC2COc3ccccc3O2)cc1` (configuration not stated) gave NPY-Y1 antag 20*, NPY2 pot ag -19, NPY1 pot ag -4, S1P4 antagonist -22 and S1P4 agonist -1.
`COC(=O)Cc1c[nH]c2cccc(OCC(O)CN(Cc3ccc([N+](=O)[O-])cc3)C(C)(C)C)c12` (configuration not stated) gave NPY-Y1 antag -15, NPY2 pot ag 103*, NPY1 pot ag 107*, NPY-Y2 antag 4, S1P4 antagonist 0 and S1P4 agonist 1.
Screening COc1ccc(S(=O)(=O)N2CCCN(CC(=O)Nc3ccc(OC)c(Cl)c3)CC2)cc1 returned NPY-Y1 antag 38*, NPY2 pot ag -21, NPY1 pot ag -46, NPY-Y2 antag 18*, S1P4 antagonist 3 and S1P4 agonist 0.
`O=C(Nc1cccc(Cl)c1)OCc1cnc(Cl)s1` gave NPY-Y1 antag -2, NPY2 pot ag -6, NPY1 pot ag -3, NPY-Y2 antag 8, S1P4 antagonist -12 and S1P4 agonist -2.
Screening CCc1cccc(CC)c1-n1c(SCC(=O)N2CCc3ccccc3C2)nnc1-c1cccnc1 returned NPY-Y1 antag 3, NPY2 pot ag -5, NPY1 pot ag -25, NPY-Y2 antag 10, S1P4 antagonist -24 and S1P4 agonist 0.
Screening Cc1ccc(Cl)cc1NC(=O)COC(=O)c1ccccc1O returned NPY2 pot ag -2, NPY1 pot ag -11, S1P4 antagonist -2 and S1P4 agonist 1.
`Cc1ccc(C(=O)NC(NC(=S)Nc2ccc(S(N)(=O)=O)cc2)C(Cl)(Cl)Cl)cc1` (configuration not stated) gave NPY-Y1 antag 11, NPY2 pot ag -13, NPY1 pot ag -32, NPY-Y2 antag 1, S1P4 antagonist 7 and S1P4 agonist -3.
CN1CCc2c1nc1ccccc1c2N=C1CCCN1Cc1ccccc1 was read as NPY-Y1 antag 22*, NPY2 pot ag -16, NPY1 pot ag -46, NPY-Y2 antag 22*, S1P4 antagonist -22 and S1P4 agonist 1.
